Measured values published in ChEMBL document CHEMBL1149811, “Synthesis of novel 4,6-disubstituted quinazoline derivatives, their anti-inflammatory and anti-cancer activity (cytotoxic) against U937 leukemia cell lines” (Eur J Med Chem, 2008).
Values after ≈ are worked out from the molar mass of the structure shown.

Tests used:
[1] = system: Rattus norvegicus; assay: Antiinflammatory activity in Wistar rat assessed as inhibition of carrageenan-induced paw edema at 100 mg/kg, po; type: functional
Procedure, shortened: (§1)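 Male Wistar rats, fasted overnight, three per group. Given orally as 1% gum acacia suspension (test 100 mg/kg, indomethacin 10 mg/kg; controls vehicle). One hour later, 0.1 ml of 1% carrageenan injected sub-plantar into left hind paw. Paw volume measured by digital plethysmometer before carrageenan and at 3 h. Percent inhibition per rat versus mean control paw volume, reported as mean ± SE.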

[2] = system: U-937; assay: Cytotoxicity against human U937 cells after 2 days by MTT assay; type: functional, cell-based; details: U-937, 48 h
Procedure, shortened: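 U937 human histocytic lymphoma cells grown in RPMI-1640 with 10% FBS at 37 °C under CO2. Seeded at 2 × 10^4 cells/well and compounds added after 24 h. Viability read after two days by MTT (4 h at 37 °C, formazan dissolved in DMSO, absorbance 570 nm). Percent inhibition versus untreated control; IC50 (50% cell-number decrease) by linear regression; mean ± SE of four observations.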

[3] = system: Rattus norvegicus; assay: Antiinflammatory activity in Wistar rat assessed as inhibition of carrageenan-induced paw edema at 10 mg/kg, po; type: functional; procedure, shortened: as §1

| Structure (SMILES) | inhibition in vivo at 100 mg/kg [1] [%] | IC50 [2] [µg/mL] | inhibition in vivo at 10 mg/kg [3] [%] |
| --- | --- | --- | --- |
| O=C(O)[C@H](Cc1c[nH]c2ccccc12)Nc1nc(-c2ccccc2)nc2ccc(I)cc12 | 0 | 46.1 (≈ 86.3 µM) | – |
| O=C(O)[C@H](Cc1c[nH]c2ccccc12)Nc1nc(-c2ccccc2)nc2ccccc12 | 1.8 | 74.8 (≈ 183 µM) | – |
| O=C(O)CNc1nc(-c2ccccc2)nc2ccccc12 | 0 | – | – |
| O=C(O)CNc1nc(-c2ccccc2)nc2ccc(Br)cc12 | 0 | – | – |
| O=C(O)CNc1nc(-c2ccccc2)nc2ccc(I)cc12 | 0 | – | – |
| C[C@H](Nc1nc(-c2ccccc2)nc2ccc(I)cc12)C(=O)O | 6.5 | – | – |
| O=C(O)[C@H](Cc1ccccc1)Nc1nc(-c2ccccc2)nc2ccc(Br)cc12 | 0 | 50.4 (≈ 112 µM) | – |
| CC[C@H](C)[C@H](Nc1nc(-c2ccccc2)nc2ccccc12)C(=O)O | 4.1 | 121 (≈ 360 µM) | – |
| CC[C@H](C)[C@H](Nc1nc(-c2ccccc2)nc2ccc(Br)cc12)C(=O)O | 0 | 32 (≈ 77.3 µM) | – |
| CC[C@H](C)[C@H](Nc1nc(-c2ccccc2)nc2ccc(I)cc12)C(=O)O | 0 | 52.4 (≈ 114 µM) | – |
| O=C(O)[C@H](Cc1ccccc1)Nc1nc(-c2ccccc2)nc2ccccc12 | 0 | – | – |
| O=C(O)[C@H](Cc1c[nH]c2ccccc12)Nc1nc(-c2ccccc2)nc2ccc(Br)cc12 | 0 | 37.9 (≈ 77.8 µM) | – |
| C[C@H](Nc1nc(-c2ccccc2)nc2ccccc12)C(=O)O | 9.3 | – | – |
| C[C@H](Nc1nc(-c2ccccc2)nc2ccc(Br)cc12)C(=O)O | 0 | 104 (≈ 280 µM) | – |
| O=C(O)[C@H](Cc1ccccc1)Nc1nc(-c2ccccc2)nc2ccc(I)cc12 | 3.7 | 16.1 (≈ 32.5 µM) | – |
| COc1cc([C@@H]2c3cc4c(cc3[C@@H](O[C@@H]3O[C@@H]5CO[C@@H](C)O[C@H]5[C@H](O)[C@H]3O)[C@H]3COC(=O)[C@H]23)OCO4)cc(OC)c1O [ETOPOSIDE] | – | 10.6 (≈ 17.9 µM) | – |
| COc1ccc2c(c1)c(CC(=O)O)c(C)n2C(=O)c1ccc(Cl)cc1 [INDOMETHACIN] | – | – | 48 |
